Screens from PubChem.
DDE Tn6 FP inh – inhibitors of Tn6 peptide binding to fibrin DD(E), primary screen, biochemical, fluorescence polarization, human fibrin, Tn6 probe. 370,000 tested, 0.21% active. inhibition, % at 8.3 µM. Fibrin DD(E) TRITC-Tn6 fluorescence polarization displacement. Fibrinogen beta chain (Homo sapiens), P02675;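 active means inhibition above a per-campaign cutoff: mean of compounds within control limits plus 3 SD, cut at about 15% in these data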;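 further: 0% = median of all compound wells on the plate and 100% = blocking peptide control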
TDP2 inh – human TDP2 enzyme inhibitors, primary screen, biochemical, epi absorbance, recombinant enzyme | T5PNP hydrolysis, p-nitrophenol absorbance 415 nm | Tyrosyl-DNA phosphodiesterase 2 (Homo sapiens), O95551 | inhibition, % at 12.8 µM | 370,000 tested, 0.34% active;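 active means inhibition above the mean of all tested compounds plus 3 SD, set per campaign, cut at about 25% in these data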;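 further: 0% = DMSO with enzyme and 100% = buffer with substrate but no TDP2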
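test system = human TDP2 enzyme | input = TDP2 enzyme at 120 nM final | medium = 50 mM Tris-HCl pH 7.5 with Mg2+, KCl, DTT, BSA | also added = T5PNP substrate, 5 mM | times = 2 h at 37 °C | technique = epi absorbance | benchmarks = high control without enzyme, low control DMSO plus TDP2 | replication = each compound tested once, singlicate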
MBD2 inh – inhibitors of MBD2 binding to methylated DNA, primary screen, biochemical, TR-FRET, DNA-binding domain, human; Methyl-CpG-binding domain protein 2 (Homo sapiens), Q9UBB5; MBD2 binding to methylated oligonucleotide; inhibition, % at 4.4 µM; 370,000 tested, 0.31% active; in the data active means inhibition above about 13%
UHRF1 binding – UHRF1 methylated DNA binding inhibitors, primary screen, counter-screen for MBD2 inhibitor project, biochemical, TR-FRET, human UHRF1, single concentration | AID 687016, 2013 | 370,000 tested, 0.75% active | inhibition, % at 4.4 µM | UHRF1 binding to methylated oligo; in the data active means inhibition above about 21%;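 further: UHRF1 SRA domain binding a hemimethylated CpG hairpin DNA probe; 0% = median of test compound wells and 100% = reference inhibitor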
Target sequence (Q96T88 whole entry, looked up, the tested form may be a part): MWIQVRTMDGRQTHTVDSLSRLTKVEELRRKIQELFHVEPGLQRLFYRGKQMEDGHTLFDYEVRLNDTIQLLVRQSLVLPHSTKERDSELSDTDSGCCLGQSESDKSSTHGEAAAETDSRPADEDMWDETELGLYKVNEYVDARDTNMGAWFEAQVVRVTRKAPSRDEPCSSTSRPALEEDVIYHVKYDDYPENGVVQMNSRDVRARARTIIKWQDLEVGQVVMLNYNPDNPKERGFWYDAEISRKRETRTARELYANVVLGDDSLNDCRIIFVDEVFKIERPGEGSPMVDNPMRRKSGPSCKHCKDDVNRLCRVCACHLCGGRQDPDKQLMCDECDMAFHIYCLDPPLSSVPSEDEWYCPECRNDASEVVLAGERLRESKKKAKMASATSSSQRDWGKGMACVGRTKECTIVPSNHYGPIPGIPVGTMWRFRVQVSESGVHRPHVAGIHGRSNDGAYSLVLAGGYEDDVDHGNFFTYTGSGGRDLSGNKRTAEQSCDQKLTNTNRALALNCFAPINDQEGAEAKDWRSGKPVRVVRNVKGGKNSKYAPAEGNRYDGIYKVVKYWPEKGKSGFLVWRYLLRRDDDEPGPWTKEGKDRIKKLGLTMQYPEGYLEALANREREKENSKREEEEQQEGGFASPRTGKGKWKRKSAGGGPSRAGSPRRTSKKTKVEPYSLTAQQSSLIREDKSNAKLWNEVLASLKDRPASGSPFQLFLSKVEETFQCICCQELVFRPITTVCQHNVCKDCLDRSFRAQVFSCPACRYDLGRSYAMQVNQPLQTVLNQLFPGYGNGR
DDE Tn7 FP inh – inhibitors of Tn7 peptide binding to fibrin DD(E), primary screen, biochemical, fluorescence polarization, human fibrin, Tn7 probe. FP displacement of FITC-Tn7 peptide from fibrin DD(E); 0% = median of compound wells per plate. inhibition, % at 8.3 µM. 370,000 tested, 0.13% active. Fibrinogen beta chain (Homo sapiens), P02675;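 active means inhibition above the mean of compounds falling within the control limits plus 3 SD of them, cut at about 14% in these data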;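 further: 0% = plate median of compound wells and 100% = 10 µM Aha-Tn7 peptide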
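system = human fibrin DD(E) protein | quantity = DD(E) 2 µM final | medium = Tris/NaCl/CaCl2 buffer, pH 7.8 | also added = labelled Tn7 tracer, 0.1 µM | compound dosing = single point at 8.3 µM | timing = compound with protein 10 min, then 3 h after probe, room temperature | signal = FP measurement | benchmarks = Aha-Tn7 high control | repeats = one replicate per compound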
LEDGF integ inh – blockers of LEDGF/p75-dependent integrase strand transfer – biochemical, TR-FRET, high throughput, primary screen; 370,000 tested, 0.64% active; AID 743269, 2014; HIV-1 integrase (with human LEDGF/p75); TR-FRET IN-LEDGF/p75 DNA integration, Eu/Cy5; inhibition, % at 3.7 µM;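 active means inhibition above the screen-wide mean plus 3 SD, cut at about 13% in these data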;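 further: signal is the Cy5 over europium emission ratio at 671 and 618 nm; 0% = plate median of compound wells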
UHRF1 DNA bind – UHRF1 methylated DNA binding inhibitors, counter-screen for MBD2 inhibitor project, biochemical, TR-FRET, human UHRF1. inhibition, % at 4.4 µM. shares compounds with MBD2 inh. 1,000 tested, 25% active. UHRF1 binding to methylated oligonucleotide; in the data active means inhibition above about 21%;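 further: UHRF1 SRA domain binding a labeled hemimethylated CpG hairpin DNA; 0% = vehicle only and 100% = reference inhibitor with vehicle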
MBD2 DBD conf – inhibitors of MBD2 binding to methylated DNA, confirmation, biochemical, TR-FRET, DNA-binding domain, human; shares compounds with MBD2 inh; 1,000 tested, 26% active; TR-FRET MBD2-DBD binding to methylated oligonucleotide; inhibition, % at 4.4 µM; AID 720531, 2013
Tn7 DDE conf – inhibitors of Tn7 peptide binding to fibrin DD(E), confirmation, biochemical, fluorescence polarization, human fibrin, Tn7 probe; shares compounds with DDE Tn7 FP inh; FP displacement of TRITC-Tn7 peptide from DD(E); 0% set at plate's compound-well median; inhibition, % at 8.3 µM; 460 tested, 5% active; AID 720628, 2013;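 active means inhibition above the campaign cutoff, the mean of compounds within control limits plus 3 SD, cut at about 14% in these data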;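 further: 100% = median FP of high control wells holding Aha-Tn7 inhibitor peptide; displacers lower polarization since freed probe rises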
Tn7 DDE ctr – counter-screen for inhibitors of Tn7 peptide binding to fibrin DD(E); shares compounds with DDE Tn7 FP inh; TRITC-Tn7 probe displacement, fluorescence polarization; inhibition, % at 8.3 µM; 460 tested, 3% active;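 active means inhibition above the cutoff, the mean of compounds lying between the control bounds plus 3 SD of those compounds, cut at about 17% in these data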;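 further: 0% = median of compound sample wells and 100% = excess unlabeled Aha-Tn7 peptide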
TDP2 inh conf – human TDP2 enzyme inhibitors, retest, confirmation, biochemical, epi absorbance, recombinant enzyme. shares compounds with TDP2 inh. absorbance read-out. inhibition, % at 12.8 µM. 1,100 tested, 22% active; in the data active means inhibition above about 25%;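 further: 0% = vehicle with enzyme and 100% = no enzyme buffer only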
IN multimer up – HIV-1 IN multimer formation enhancers, counter-screen for LEDGF/p75 integration inhibitor project, biochemical, TR-FRET; 2,000 tested, 17% active; TR-FRET HIV-1 integrase multimerization; activation, % at 7.7 µM; shares compounds with LEDGF integ inh; in the data active means activation above about 8.9%
TRFRET interf – TR-FRET optical interference artefacts, confirmation, artefact control for LEDGF/p75-dependent integration inhibitor project, biochemical, HIV-1 IN multimerization | AID 1053135, 2014 | shares compounds with LEDGF integ inh | TR-FRET optical interference counterscreen | inhibition, % at 7.7 µM | 2,000 tested, under 10 active;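 active means inhibition above the mean over all tested compounds plus 3 SD, which no compound reached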;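 further: 0% = integrase with antibodies and DMSO and 100% = antibodies without integrase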
IN-LEDGF confirm – inhibitors of HIV-1 IN-LEDGF/p75 DNA integration, confirmation, biochemical, TR-FRET; shares compounds with LEDGF integ inh; TR-FRET LEDGF/p75-dependent HIV-1 integration; inhibition, % at 3.7 µM; 2,000 tested, 36% active; AID 1053136, 2014
* hit, by the source's call; · = no result shown. An excerpt weighted towards active compounds, which were near 1.9% of everything screened. Unless noted, no stated cut-off is given here; in the data, active means inhibition above about 14%; inactive means the rest.

SMILES	DDE Tn6 FP inh	TDP2 inh	MBD2 inh	UHRF1 binding	DDE Tn7 FP inh	LEDGF integ inh	Tn7 DDE conf	Tn7 DDE ctr	others
CCOC(=O)C1CCCN(C(=O)c2cc(-c3ccco3)nc3ccccc23)C1 (centres undefined)	2	0	20*	38*	3	25*	·	·	UHRF1 DNA bind=39*;MBD2 DBD conf=24*;IN multimer up=9;TRFRET interf=-44;IN-LEDGF confirm=48*
COc1ccc(N2CCN(CCCNC(=O)COc3ccc(F)cc3)CC2)cc1	-2	3	-4	0	9	-1	·	·
CC1(C(=O)NCCC(F)(F)F)Cc2c(-c3cccc(C(F)(F)F)c3)ccnc2O1 (centres undefined)	-1	5	-1	-2	5	-3	·	·
Cc1ccc(-c2cc(C(=O)N/N=C/C=C/c3ccccc3)n[nH]2)s1	-6	-11	2	0	-6	0	·	·
CCN(CC)C(=O)N1CCN(C)CC1	7	-3	4	0	15*	0	0	2
CCc1ccccc1NC(=S)NC1CC2CCC(C1)N2Cc1ccc(F)cc1 (centres undefined)	-11	4	-6	-2	14*	0	-3	-11
COC(=O)[C@]12C[C@H](CC(=O)NCc3cccc(C(F)(F)F)c3)C(=O)N(Cc3ccc(Cl)cc3Cl)C1=C[C@H](COCc1ccccc1)O[C@@H]2C	1	-3	2	0	-2	-1	·	·
CCOc1ccc(/C=C/C2=Cc3c(sc(NC(=O)CSc4n[nH]c(N)n4)c3C#N)C(C)(C)C2)cc1	-12	-14	-3	1	-3	6	·	·
OCCOCCn1c(C(CO)Nc2nc(-c3ccccc3Br)cs2)nc2ccccc21 (centres undefined)	4	2	-4	-2	14*	0	4	5
C=CCOc1ccc(/C=C/C(=O)OCC(=O)NCCCc2ccccc2)cc1	-7	10	-2	-1	14*	2	1	0
CCOc1ccc(CCN2C(=S)N([C@@H](Cc3ccc(O)cc3)CN3CCC[C@@H]3CN3C(=S)NC[C@@H]3CC(C)C)C[C@@H]2CC(C)C)cc1	-1	6	-7	0	14*	0	10	3
COc1ccc(/C=C/c2cc(C(=O)O)c3ccccc3n2)cc1	9	-6	-2	-5	38*	-1	2	2
CC(C)OC(=O)c1ccc(N2CCN(c3ccc(F)cc3)CC2)nc1	1	-20	-1	1	-5	2	·	·
Oc1c(CN2CCOCC2)cc(CN2CCOCC2)c(O)c1O	-2	-8	35*	70*	-1	84*	·	·	UHRF1 DNA bind=6;MBD2 DBD conf=7;IN multimer up=5;TRFRET interf=-16;IN-LEDGF confirm=26*
COC(=O)[C@@]12CCCCC=C1N(CCc1ccc(Cl)cc1)C(=O)[C@H]2CC(=O)NCc1cccc2ccccc12	-5	3	3	-1	1	-3	·	·
O=C(c1cc2ncc(CCCl)cn2n1)N1CCCCCC1	0	0	2	2	0	-5	·	·
CCOC(=O)c1ccc(NC(=O)c2nc[nH]c2C(=O)NCCNC(=O)c2[nH]cnc2C(=O)Nc2ccc(C(=O)OCC)cc2)cc1	4	-25	-2	2	-4	-2	·	·
Cc1c(NC(=O)c2ccco2)cccc1-c1nc2cccnc2s1	3	3	-5	-1	6	2	·	·
C[C@H](O)[C@@H]1C(=O)N2CCc3c([nH]c4ccccc34)[C@@H]2C[C@@H]1N(C)C(=O)OCc1ccccc1	-2	-3	4	-2	-2	-3	·	·
CC(C)CC1c2[nH]c3ccccc3c2CCN1C(=O)CCC(=O)N(C)C (centres undefined)	0	0	2	-1	15*	0	3	2
Cc1cc(-c2n[nH]c(=S)n2N=Cc2cccc(Oc3ccccc3)c2)n[nH]1	6	4	-4	-1	3	-5	·	·
O=C(OCC(=O)N1CCCc2ccccc21)c1cccc(C(F)(F)F)c1	3	-5	-6	-4	15*	0	3	4
N=c1c(C(=O)NC2CCCCC2)cc2c(=O)n3ccccc3nc2n1Cc1ccco1	-7	0	-4	0	-5	2	·	·
CCOP(=O)(c1ccccc1)C(O)c1ccc([N+](=O)[O-])cc1 (centres undefined)	4	0	-5	-2	16*	3	0	-5
